Consider eight compounds from ChEMBL document CHEMBL1156796, “Design, synthesis, and antihepatitis B virus activities of novel 2-pyridone derivatives” (J Med Chem, 2010).

Series [1] is described as follows: Selectivity index, ratio of CC50 for human HepG2(2.2.15) cells to IC50 for HBV infected in human HepG2(2.2.15) cells assessed as inhibition of HBeAg. Format: functional.
Series [2] is described as follows: Cytotoxicity against human HepG2(2.2.15) cells. The series is classed as cell-based.
The subject of series [3] is Hepatitis B virus. The series is described as follows: Antiviral activity against HBV infected in human HepG2(2.2.15) cells assessed as inhibition of HBeAg level after 9 days by ELISA. Format: functional, organism-based. The following applies: HepG2 2.2.15, 216 h. For orientation: ELISA stands for enzyme-linked immunosorbent assay.
Series [4] has as its system Hepatitis B virus. Kind of series: Antiviral activity against HBV infected in human HepG2(2.2.15) cells assessed as inhibition of HBV DNA replication after 9 days by PCR. The conditions noted are these: Hepatitis B virus, HepG2 2.2.15, 216 h; read-out: IC50. The series is classed as functional, organism-based.
The subject of series [5] is Hepatitis B virus. The series is described as follows: Antiviral activity against HBV infected in human HepG2(2.2.15) cells assessed as inhibition of HBsAg level after 9 days by ELISA. Format: functional, organism-based. The conditions noted are these: HepG2 2.2.15, 216 h.
A short description of series [6]: Selectivity index, ratio of CC50 for human HepG2(2.2.15) cells to IC50 for HBV infected in human HepG2(2.2.15) cells assessed as inhibition of HBsAg. The series is classed as functional. In a few lines: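 MTT at 5 g/L added 4 h before lysis in 10% SDS/50% DMF, pH 7.2, with OD read at 570 nm. IC50: HBsAg in day-9 supernatants measured by ELISA. SI = CC50/IC50.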

The subject of series [7] is Hepatitis B virus. Kind of series: Antiviral activity against HBV infected in human HepG2(2.2.15) cells assessed as inhibition of HBV DNA replication after 9 days by PCR relative to adefovir. The series is classed as functional. An outline of the steps: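 HepG2 2.2.15 cells treated with different dosages of compound; culture supernatants collected nine days after treatment. IC50 taken as the concentration giving 50% inhibition of HBV DNA replication.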

Series [8] in a line: Selectivity index, ratio of CC50 for human HepG2(2.2.15) cells to IC50 for HBV infected in human HepG2(2.2.15) cells assessed as inhibition of HBV DNA replication. The series is classed as functional.

pIC50: −log10 of the molar value.

One may read the CC50 as the concentration that lowers cell viability or growth by half. The low end stands for harm at low concentration, the high end for better tolerance by the cells. As a reminder, the pIC50 is the IC50 on a negative log10 scale, so that one unit is a factor of ten. As to `CCCC/N=C(\c1ccc(=O)n(CCCC)c1)c1ccc(OC)cc1O`, the “Ratio CC50/IC50” value in series [1] was determined as 1; in series [6], 0.5; in series [8], 466.67. In series [2], this compound showed a CC50 of 56 µM. Besides, the pIC50 in the series on Hepatitis B virus [3] is 4.25; in the series with Hepatitis B virus [4], 6.92; with Hepatitis B virus [5], 3.95. Further, the “fold change (FC)” value with Hepatitis B virus [7] was determined as 4.
`C=CCn1cc(C(=O)c2ccc(OC)cc2O)ccc1=O`: the “Ratio CC50/IC50” value in series [1] was found to be 4; in series [6], 0.84; in series [8] it was 2.3. For the same compound, the CC50 in series [2] came to 232 µM. Moreover, the values for the negative logarithm of the IC50 (pIC50) in the series with Hepatitis B virus [3], in the series on Hepatitis B virus [4] and in the series on Hepatitis B virus [5] were 4.24, 4.00 and 3.56, respectively.
Take `COc1ccc(/C(=N/C2CCCCC2)c2ccc(=O)n(C3CCCCC3)c2)c(O)c1`: the “Ratio CC50/IC50” value is listed as 5.45 in series [1], 1.93 in series [6] and 96.75 in series [8]. In series [2], half-maximal cytotoxicity (CC50) was put at 387 µM. Also, the negative logarithm of the IC50 (pIC50) in the series on Hepatitis B virus [3] is 4.15; in the series with Hepatitis B virus [4] it was 5.40; with Hepatitis B virus [5], 3.70.
For `COc1ccc(C(=O)c2ccc(=O)n(-c3ccc(Cl)cc3)c2)c(O)c1`, the “Ratio CC50/IC50” value in series [1] worked out at 102.5; in series [6] it was 2.69; in series [8], 26.45. In series [2], this compound had a 50% cytotoxic concentration (CC50) of 164 µM. In addition, the pIC50 is 5.80 in the series with Hepatitis B virus [3], 5.21 in the series on Hepatitis B virus [4] and 4.21 in the series with Hepatitis B virus [5].
In the case of `COc1ccc(C/N=C(\c2ccc(=O)n(Cc3ccc(OC)cc3)c2)c2ccc(OC)cc2O)cc1`, the “Ratio CC50/IC50” value in series [1] is 16; in series [6], 0.89; in series [8], 32. In series [2], this compound returned a half-maximal cytotoxic concentration (CC50) of 32 µM. In addition, the values for the pIC50 in the series with Hepatitis B virus [3], in the series with Hepatitis B virus [4] and in the series with Hepatitis B virus [5] were 5.70, 6.00 and 4.44, respectively.
Consider `CCCCCn1cc(C(=O)c2ccc(OC)cc2O)ccc1=O`, for which the “Ratio CC50/IC50” value in series [1] stood at 2.03; in series [6], 1.72; in series [8], 3.95. The compound also displayed a half-maximal cytotoxic concentration (CC50) in series [2] of 79 µM. Moreover, the pIC50 is 4.41 in the series on Hepatitis B virus [3], 4.70 in the series with Hepatitis B virus [4] and 4.34 with Hepatitis B virus [5].
Consider `COc1ccc(/C(=N/Cc2cccc(F)c2)c2ccc(=O)n(Cc3cccc(F)c3)c2)c(O)c1`, for which the “Ratio CC50/IC50” value stood at 16 in series [1], 0.62 in series [6] and 3.81 in series [8]. The midpoint of cytotoxicity in series [2], the CC50, lay at 8 µM. Further, the figures for the pIC50 with Hepatitis B virus [3], with Hepatitis B virus [4] and in the series on Hepatitis B virus [5] were 6.30, 5.68 and 4.89, respectively.
`CCCCn1cc(C(=O)c2ccc(OC)cc2O)ccc1=O`: the “Ratio CC50/IC50” value is on record as below 0.5 in series [1], below 0.5 in series [6] and 2.34 in series [8]. This compound showed a CC50 in series [2] of 67 µM. The figures for the pIC50 with Hepatitis B virus [3], in the series with Hepatitis B virus [4] and in the series on Hepatitis B virus [5] were below 3.88, 4.54 and below 3.88, respectively.
